≈ marks a conversion by molar mass, not a printed value.
Assays:
Escherichia coli = test: Antibacterial activity against Escherichia coli ATCC 25922/35128 after 24 hrs by MTT assay; assay type: functional; details: ATCC 25922/35128, 24 h
In short: (§1)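 Seeded broth in nutrient broth from 24 h bacterial cultures on nutrient agar at 37 °C. Suspension adjusted with sterile saline to 1 × 10⁴–10⁵ CFU. Compounds and reference drugs twofold serially diluted to 100, 50, 25, 12.5, 6.25 … µg/mL. MIC determined by MTT method.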

[1] = inhibition of Escherichia coli FabH expressed in Escherichia coli BL21 (DE3) cells assessed as [3H]acetyl-CoA after 5 mins by liquid scintillation counting; details: in the assay text read “after 25 mins” for “after 5 mins”
In short: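 His-tagged E. coli FabH was expressed in kanamycin-selected culture in LB at 37 °C, induced with 0.5 mM IPTG for 4 h, then Ni–NTA purified. Reactions were run in 20 mM sodium phosphate, pH 7.0, with holo-ACP. They were stopped with ice-cold 50% TCA, the protein was pelleted, and ³H incorporation into product was read by liquid scintillation. Inhibitors were added from DMSO stock, final DMSO ≤2%.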

Pseudomonas aeruginosa = test: Antibacterial activity against Pseudomonas aeruginosa ATCC 27853 after 24 hrs by MTT assay; assay type: functional; details: ATCC 27853, 24 h; in short: as §1
Bacillus subtilis = test: Antibacterial activity against Bacillus subtilis ATCC 530 after 24 hrs by MTT assay; assay type: functional; details: ATCC 530, 24 h; in short: as §1
Staphylococcus aureus = test: Antibacterial activity against Staphylococcus aureus ATCC 25923 after 24 hrs by MTT assay; assay type: functional; details: ATCC 25923, 24 h; in short: as §1
[2] = Toxicity in RBC assessed as hemolysis; assay type: cell-based; details: erythrocyte
[3] = inhibition of Escherichia coli FabH expressed in Escherichia coli BL21 (DE3) cells assessed as [3H]acetyl-CoA after 25 mins by liquid scintillation counting

SMILES	MIC (Escherichia coli) [µg/mL]	IC50 [1] [µM]	MIC (Pseudomonas aeruginosa) [µg/mL]	MIC (Bacillus subtilis) [µg/mL]	MIC (Staphylococcus aureus) [µg/mL]	IC50 [3] [µM]	LC30 [2] [µg/mL]
Cc1ncc([N+](=O)[O-])n1Cc1nnc(-c2ccc(F)cc2)o1	12.5 (≈ 41.2 µM)	18.6	25 (≈ 82.4 µM)	12.5 (≈ 41.2 µM)	25 (≈ 82.4 µM)		> 10000
Cc1ncc([N+](=O)[O-])n1Cc1nnc(-c2ccc(Cl)cc2)o1	12.5 (≈ 39.1 µM)	28.3	12.5 (≈ 39.1 µM)	12.5 (≈ 39.1 µM)	25 (≈ 78.2 µM)		> 10000
Cc1ncc([N+](=O)[O-])n1Cc1nnc(-c2ccc(Br)cc2)o1	25 (≈ 68.7 µM)	43.8	25 (≈ 68.7 µM)	12.5 (≈ 34.3 µM)	50 (≈ 137 µM)		> 10000
Cc1ncc([N+](=O)[O-])n1Cc1nnc(-c2cccc(F)c2)o1	> 100		> 100	> 100	> 100		
Cc1ncc([N+](=O)[O-])n1Cc1nnc(-c2cccc(Br)c2)o1	6.25 (≈ 17.2 µM)	16.9	25 (≈ 68.7 µM)	6.25 (≈ 17.2 µM)	25 (≈ 68.7 µM)		> 10000
COc1cccc(-c2nnc(Cn3c([N+](=O)[O-])cnc3C)o2)c1	12.5 (≈ 39.6 µM)	9.4	12.5 (≈ 39.6 µM)	6.25 (≈ 19.8 µM)	12.5 (≈ 39.6 µM)		> 10000
COc1ccccc1-c1nnc(Cn2c([N+](=O)[O-])cnc2C)o1	1.56 (≈ 4.95 µM)	4.3	1.56 (≈ 4.95 µM)	1.56 (≈ 4.95 µM)	3.13 (≈ 9.93 µM)		> 10000
Cc1ccccc1-c1nnc(Cn2c([N+](=O)[O-])cnc2C)o1	1.56 (≈ 5.21 µM)		3.13 (≈ 10.5 µM)	1.56 (≈ 5.21 µM)	6.25 (≈ 20.9 µM)	5.1	> 10000
Cc1ncc([N+](=O)[O-])n1Cc1nnc(Cc2cccc(F)c2)o1	> 100		> 100	> 100	> 100		
COc1cccc(Cc2nnc(Cn3c([N+](=O)[O-])cnc3C)o2)c1	25 (≈ 75.9 µM)		12.5 (≈ 38 µM)	25 (≈ 75.9 µM)	50 (≈ 152 µM)		
COc1ccccc1Cc1nnc(Cn2c([N+](=O)[O-])cnc2C)o1	50 (≈ 152 µM)		12.5 (≈ 38 µM)	25 (≈ 75.9 µM)	25 (≈ 75.9 µM)		
Cc1ccccc1Cc1nnc(Cn2c([N+](=O)[O-])cnc2C)o1	12.5 (≈ 39.9 µM)		25 (≈ 79.8 µM)	50 (≈ 160 µM)	25 (≈ 79.8 µM)		
NC[C@H]1O[C@H](O[C@H]2[C@H](O)[C@@H](O[C@H]3O[C@H](CO)[C@@H](O)[C@H](N)[C@H]3O)[C@H](N)C[C@@H]2N)[C@H](O)[C@@H](O)[C@@H]1O [KANAMYCIN]	3.13 (≈ 6.46 µM)		3.13 (≈ 6.46 µM)	1.56 (≈ 3.22 µM)	1.56 (≈ 3.22 µM)		

More lines, main results first:

MIC (Escherichia coli) [µg/mL]	IC50 [1] [µM]	MIC (Pseudomonas aeruginosa) [µg/mL]	MIC (Bacillus subtilis) [µg/mL]	MIC (Staphylococcus aureus) [µg/mL]	IC50 [3] [µM]	SMILES	LC30 [2] [µg/mL]
12.5 (≈ 37.8 µM)		12.5 (≈ 37.8 µM)	25 (≈ 75.7 µM)	25 (≈ 75.7 µM)	40.5	Cc1ncc([N+](=O)[O-])n1Cc1nnc(-c2ccc([N+](=O)[O-])cc2)o1	> 10000
25 (≈ 78.8 µM)		12.5 (≈ 39.4 µM)	50 (≈ 158 µM)	25 (≈ 78.8 µM)		Cc1ncc([N+](=O)[O-])n1Cc1nnc(Cc2ccc(F)cc2)o1	
50 (≈ 150 µM)		12.5 (≈ 37.5 µM)	50 (≈ 150 µM)	25 (≈ 74.9 µM)		Cc1ncc([N+](=O)[O-])n1Cc1nnc(Cc2ccc(Cl)cc2)o1	
50 (≈ 132 µM)		25 (≈ 66.1 µM)	50 (≈ 132 µM)	50 (≈ 132 µM)		Cc1ncc([N+](=O)[O-])n1Cc1nnc(Cc2ccc(Br)cc2)o1	
25 (≈ 66.1 µM)		6.25 (≈ 16.5 µM)	25 (≈ 66.1 µM)	50 (≈ 132 µM)		Cc1ncc([N+](=O)[O-])n1Cc1nnc(Cc2cccc(Br)c2)o1	
25 (≈ 72.6 µM)		25 (≈ 72.6 µM)	25 (≈ 72.6 µM)	50 (≈ 145 µM)		Cc1ncc([N+](=O)[O-])n1Cc1nnc(Cc2ccc([N+](=O)[O-])cc2)o1	
